From ChEMBL document CHEMBL1155436, “Phantasmidine: an epibatidine congener from the ecuadorian poison frog Epipedobates anthonyi” (J Nat Prod, 2010)
The source made the active and inactive calls. No cut-off for these calls is given here.

Columns and labels:
[1] = target: T1, Neuronal acetylcholine receptor; alpha3/beta4 (Rattus norvegicus) (UniProt P04757+P12392); test: Agonist activity at rat alpha3beta4 nAChR expressed in HEK cells assessed as elevation of intracellular calcium after 1 hr by HPLC based fluorescence assay; assay type: functional, cell-based; details: HEK293
[2] = target: Neuronal acetylcholine receptor; alpha4/beta2 (Rattus norvegicus) (UniProt P09483+P12390); test: Agonist activity at rat alpha4beta2 nAChR expressed in HEK cells assessed as membrane depolarization after 1 hr by HPLC based fluorescence assay; assay type: functional, cell-based; details: HEK293
Outline: (§1)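 Membrane potential assay in G418-selected KXR3β4R2, KXR4β4R1 or KXR4β2R2 lines on poly-D-lysine plates (DMEM, 10% FBS, near confluence). Cells washed in HBSS/HEPES pH 7.4 and loaded with no-wash dye 1 h dark at room temperature. Fractions reconstituted in HBSS/HEPES, added after 15 s basal, read 105 s. Nicotine (300 µM added solution) and KCl (160 mM) follow. Peak response normalised to KCl maximum after basal subtraction.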

[3] = target: T1, Neuronal acetylcholine receptor; alpha3/beta4 (Rattus norvegicus); test: Agonist activity at rat alpha3beta4 nAChR expressed in HEK cells assessed as membrane depolarization after 1 hr by HPLC based fluorescence assay; assay type: functional, cell-based; details: HEK293; outline: as §1
[4] = target: Neuronal acetylcholine receptor; alpha4/beta2 (Homo sapiens) (UniProt P17787+P43681); test: Agonist activity at human alpha4beta2 nAChR expressed in human K177 cells assessed as membrane depolarization after 1 hr by HPLC based fluorescence assay; assay type: functional, cell-based
[5] = target: T2, Neuronal acetylcholine receptor; alpha3/beta4 (Homo sapiens) (UniProt P30926+P32297); test: Agonist activity at human alpha3beta4 nAChR in human IMR32 cells assessed as membrane depolarization after 1 hr by HPLC based fluorescence assay; assay type: functional, cell-based; details: IMR-32
Outline: (§2)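 Membrane potential dye assay in native SH-SY5Y, IMR-32 or TE-671 cells. Cells grown near confluence on poly-D-lysine plates in DMEM with 10% FBS, washed in HBSS/20 mM HEPES pH 7.4, then loaded with dye 1 h in dark at room temperature. Ex 530/em 565 nm. Sequence: 15 s basal, HPLC fraction 105 s, 300 µM nicotine (added solution), 160 mM KCl (added solution). Response = basal-subtracted peak ÷ KCl maximum.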

[6] = target: Acetylcholine receptor; alpha1/beta1/delta/gamma (Homo sapiens) (UniProt P02708+P07510+P11230+Q07001); test: Agonist activity at human alpha-1-beta-1-gamma-delta nAChR expressed in human TE671 cells assessed as membrane depolarization after 1 hr by HPLC based fluorescence assay; assay type: functional, cell-based; details: TE-671; outline: as §2
[7] = target: Neuronal acetylcholine receptor; alpha4/beta4 (Rattus norvegicus) (UniProt P09483+P12392); test: Agonist activity at rat alpha4beta4 nAChR expressed in HEK cells assessed as membrane depolarization after 1 hr by HPLC based fluorescence assay; assay type: functional, cell-based; details: HEK293; outline: as §1
[8] = target: T2, Neuronal acetylcholine receptor; alpha3/beta4 (Homo sapiens); test: Agonist activity at human alpha3beta4 nAChR in human SH-SY5Y cells assessed as membrane depolarization after 1 hr by HPLC based fluorescence assay; assay type: functional, cell-based; outline: as §2
[9] = Selectivity of beta4 nAChR over beta2 nAChR

| Compound | Activity [1] | Activity [3] | Activity [5] | Activity [8] | fold change (FC) [9] | further results |
| --- | --- | --- | --- | --- | --- | --- |
| Clc1ccc2c(n1)O[C@@]13CC[C@@H]1NC[C@@H]23 | Active | Active | Active | Active | – | Activity [2]: inactive; Activity [4]: inactive; Activity [6]: inactive; Activity [7]: Active |
| c1cncc([C@H]2C[C@@H]3CC[C@H]2N3)c1 | – | – | – | – | 3 | – |
| Clc1ccc(C2CC3CCC2N3)cn1 (stereo not given) | Active | Active | Active | Active | – | – |
| Clc1ccc(C2=CCC[C@@H]3CC[C@H]2N3)cn1 | – | – | – | – | 3 | – |
| O=C1NC[C@@]2(CN3CCC2CC3)O1 | – | – | – | – | > 20 | – |
